The results in this text go back to ChEMBL document CHEMBL3286263, “Bazedoxifene-scaffold-based mimetics of solomonsterols A and B as novel pregnane X receptor antagonists” (J Med Chem, 2014).

Data set [1] has as its target T1, Nuclear receptor subfamily 1 group I member 2 (Homo sapiens, UniProt O75469).
T1 sequence (O75469 whole entry): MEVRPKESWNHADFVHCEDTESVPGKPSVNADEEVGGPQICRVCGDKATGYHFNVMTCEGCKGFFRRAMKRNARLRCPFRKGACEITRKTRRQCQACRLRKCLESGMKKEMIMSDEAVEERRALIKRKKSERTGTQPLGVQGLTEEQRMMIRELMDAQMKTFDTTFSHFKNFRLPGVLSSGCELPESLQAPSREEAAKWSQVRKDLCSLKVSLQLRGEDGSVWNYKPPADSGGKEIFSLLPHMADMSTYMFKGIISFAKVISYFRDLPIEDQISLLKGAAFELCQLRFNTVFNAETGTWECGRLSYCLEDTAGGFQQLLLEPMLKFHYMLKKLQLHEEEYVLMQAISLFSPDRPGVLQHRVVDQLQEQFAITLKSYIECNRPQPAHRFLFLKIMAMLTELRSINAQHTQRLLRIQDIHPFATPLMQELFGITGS
The data set can be described thus: Agonist activity at human PXR transfected in human HepG2 cells co-transfected with pSG5-RXR/pCMV-beta-galactosidase/p(CYP3A4)-TK-Luc at 10 uM after 18 hrs by luciferase reporter gene assay. The settings on record: hepg2, 18 h. It counts as cell-based. Summed up:
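HepG2 seeded 5x10^4 cells/well in MEM/10% FBS, transfected (Fugene HD) with pSG5hPXR, pSG5-RXR, pCMV-β-galactosidase and PXRE luciferase reporter. At 24 h post-transfection, treated 18 h with compounds at 10 µM; rifaximin and solomonsterol A (10 µM) as reference agonists. Lysate luciferase read, normalised to β-galactosidase activity.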

Data set [2] deals with T1, Nuclear receptor subfamily 1 group I member 2. The data set can be described thus: Antagonist activity at human PXR transfected in African green monkey CV1 cells assessed as inhibition of SR12813-induced transactivation after 24 hrs by luciferase reporter gene assay. It counts as cell-based, CV-1.
For data set [3] the target is unchanged. Nature of the data set: Antagonist activity at human PXR transfected in human HepG2 cells co-transfected with pSG5-RXR/pCMV-beta-galactosidase/p(CYP3A4)-TK-Luc assessed as inhibition of rifaximin-induced transactivation at 50 uM after 18 hrs by luciferase reporter gene assay. It counts as cell-based. As to conditions: hepg2, 18 h. Summed up: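 HepG2 transiently transfected with hPXR, RXR, β-galactosidase and PXRE-luciferase vectors; 24 h later exposed 18 h to rifaximin 10 µM plus compound at 50 µM. Luciferase in lysate measured and divided by β-galactosidase activity to correct for transfection efficiency.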

Data set [4] has the same target. The data set can be described thus: Antagonist activity at PXR (unknown origin) transfected in human HepG2 cells assessed as inhibition of rifampicin-induced reporter gene transcription. Type of data set: cell-based.
The subject of data set [5] is HepG2. The data set can be described thus: Cytotoxicity against human HepG2 cells transfected with pSG5-PXR/pSG5-RXR/pCMV-beta-galactosidase/p(CYP3A4)-TK-Luc at 50 uM. It counts as ADME, cell-based. The settings on record: hepg2, 50 µM. Summed up:
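Transfected HepG2 cells given rifaximin 10 µM plus compound at 50 µM for 18 h; cytotoxicity judged by morphological analysis.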

The test system of data set [6] is HepG2. Nature of the data set: Downregulation of PXR mRNA expression in rifaximin-treated human HepG2 cells at 50 uM after 18 hrs by real time-PCR analysis. It counts as functional, cell-based. Summed up:
(§1)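 HepG2 seeded 5x10^5 cells/well, grown to about 70% confluence, serum-starved 24 h, then treated 18 h with rifaximin 10 µM alone or with compound at 50 µM. PXR and CYP3A4 mRNA by real-time PCR in triplicate (40 cycles), normalised to GAPDH, 2^-ΔΔCt relative to untreated cells; mean of two experiments.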

The target of data set [7] is T1, Nuclear receptor subfamily 1 group I member 2. Nature of the data set: Antagonist activity at human PXR transfected in human HepG2 cells co-transfected with pSG5-RXR/pCMV-beta-galactosidase/p(CYP3A4)-TK-Luc assessed as inhibition of rifaximin-induced transactivation after 18 hrs by luciferase reporter gene assay. Type of data set: cell-based. The settings on record: for inhibition (INH): human, hepg2, 18 h. Summed up:
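PXR/RXR/β-gal/PXRE-luciferase-transfected HepG2 cells, 24 h post-transfection, co-treated 18 h with 10 µM rifaximin and compound at 10, 25 and 50 µM. β-galactosidase-normalised luciferase signal used to fit concentration-response curves for IC50.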

Data set [8] shares this target. The data set can be described thus: Antagonist activity at PXR in human HepG2 cells assessed as inhibition of rifaximin-induced CYP3A4 mRNA expression at 50 uM after 18 hrs by real time-PCR analysis. The settings on record: hepg2, 18 h. Type of data set: cell-based. Summed up: as §1

Activity calls are given as the source filed them. The calls are words filed in the database; no cut-off is given here.

Regarding `C[C@H](CCCOS(=O)(=O)[O-])[C@H]1CC[C@H]2[C@@H]3CC[C@H]4C[C@H](OS(=O)(=O)[O-])[C@@H](OS(=O)(=O)[O-])C[C@]4(C)[C@H]3CC[C@]12C.[Na+].[Na+].[Na+]` [SOLOMONSTEROL A], the outcome in data set [1] was Active.

On to `O=c1oc2cc(O)ccc2c2oc3cc(O)ccc3c12` [COUMESTROL], for which the IC50 in data set [2] was determined as 12 µM.

For `Cc1c(-c2ccc(OS(=O)(=O)[O-])cc2)[nH]c2ccc(OS(=O)(=O)[O-])cc12.[Na+].[Na+]`, the Activity result in data set [1] was “Not Active”. For the same molecule, in data set [3], the “inhibition (INH)” value is “Not Active”.

As to `Cc1ccc(SC(=O)c2c(C)noc2-c2cc(C)on2)cc1`, the IC50 in data set [4] was determined as 0.85 µM.

As for `CCCn1c(-c2ccc(O)c(O)c2)c(C)c2cc(O)ccc21`, in data set [3], the “inhibition (INH)” value is “Active”. Moreover, the Activity entry in the data set on HepG2 [5] is listed as “Toxic”.

With `CO[C@H]1/C=C/O[C@@]2(C)Oc3c(C)c(O)c4c(O)c(c5c(nc6cc(C)ccn65)c4c3C2=O)NC(=O)/C(C)=C\C=C\[C@H](C)[C@H](O)[C@@H](C)[C@@H](O)[C@@H](C)[C@H](OC(C)=O)[C@@H]1C` [RIFAXIMIN], the result in data set [1] was Active.

For `Cc1c(-c2ccc(O)c(O)c2)[nH]c2ccc(OCCO)cc12`, the Activity entry in data set [1] is given as “Not Active”. In data set [3], the “inhibition (INH)” value was “Active”.

As for `COc1ccc2[nH]c(-c3ccc(OC)c(OC)c3)c(C)c2c1`, in data set [3], the “inhibition (INH)” value is “Active”. In addition, the Activity entry in the data set on HepG2 [5] was “Non-toxic”.

In the case of `Cc1c(-c2ccc(OS(=O)(=O)[O-])c(OS(=O)(=O)[O-])c2)[nH]c2ccc(OS(=O)(=O)[O-])cc12.[Na+].[Na+].[Na+]`, in data set [1], the Activity entry is “Not Active”. The “inhibition (INH)” value in data set [3] is “Not Active”.

Regarding `Cc1c(-c2ccc(OS(=O)(=O)[O-])cc2)[nH]c2ccc(OCCCOS(=O)(=O)[O-])cc12.[Na+].[Na+]`, the Activity entry in data set [1] was “Not Active”. Moreover, in data set [3], the “inhibition (INH)” value is listed as “Not Active”.

Regarding `COc1ccc2c(c1)c(C)c(-c1ccc(OC)c(OC)c1)n2C`, the “inhibition (INH)” value in data set [3] was “Active”. Moreover, the Activity entry in the data set with HepG2 [5] is given as “Toxic”.

For `Cc1c(-c2ccc(O)cc2)[nH]c2ccc(OCCCO)cc12`, the Activity result in data set [1] was “Not Active”. Moreover, in data set [3], the “inhibition (INH)” value is “Active”.

On to `Cc1c(-c2ccc(OS(=O)(=O)[O-])cc2)[nH]c2ccc(OCCOS(=O)(=O)[O-])cc12.[Na+].[Na+]`, for which, in data set [1], the Activity result is reported as “Not Active”. In addition, the “inhibition (INH)” value in data set [3] was “Not Active”.

For `Cc1c(-c2ccc(O)c(O)c2)[nH]c2ccc(O)cc12`, the Activity result in data set [1] is given as “Not Active”. Further, the result in the data set on HepG2 [6] was Active. Also, the “inhibition (INH)” value in data set [3] is listed as “Active”; in data set [7], “Dose-dependent effect”; in data set [8] it was “Active”. Besides, in data set [7], the IC50 is 11 µM.

Turning to `Cc1c(-c2ccc(O)cc2)[nH]c2ccc(O)cc12`, the Activity result in data set [1] was “Not Active”. Besides, the “inhibition (INH)” value in data set [3] is listed as “Active”.

For `Cc1c(-c2ccc(O)c(O)c2)n(C)c2ccc(O)cc12`, the “inhibition (INH)” value in data set [3] is “Active”. The Activity entry in the data set on HepG2 [5] is on record as “Toxic”.

As to `Cc1c(-c2ccc(O)c(O)c2)[nH]c2ccc(OCCCO)cc12`, the Activity result in data set [1] is reported as “Not Active”. Besides, the result in the data set on HepG2 [6] was Active. For the same molecule, the results for the “inhibition (INH)” value in data set [3], in data set [7] and in data set [8] were “Active”, “Dose-dependent effect” and “Active”, respectively. In addition, the IC50 in data set [7] is 14 µM.

For `Cc1c(-c2ccc(O)cc2)[nH]c2ccc(OCCO)cc12`, the Activity result in data set [1] is given as “Not Active”. Besides, the “inhibition (INH)” value in data set [3] was “Active”.

On to `Cc1c(-c2ccc(O)c(O)c2)n(Cc2ccccc2)c2ccc(O)cc12`, for which the “inhibition (INH)” value in data set [3] is listed as “Active”. Besides, the Activity result in the data set with HepG2 [5] was “Toxic”.

For the molecule `Cc1c(-c2ccc(OS(=O)(=O)[O-])c(OS(=O)(=O)[O-])c2)[nH]c2ccc(OCCCOS(=O)(=O)[O-])cc12.[Na+].[Na+].[Na+]`, the Activity result in data set [1] is given as “Not Active”. The “inhibition (INH)” value in data set [3] is listed as “Not Active”.
